Results taken from paper PMC5600879 (Journal of computer-aided molecular design, 2014).

Tests used:
Type in all cases: cell-based, human
[1] = Raji cell viability by Trypan Blue staining; details: human, Raji cells
Method in brief: (§1)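 Raji cells incubated 48 h at 37 °C in RPMI-1640 with 10 % FCS, n-butyric acid (4 mmol), TPA (32 pmol), and test compound at 0.32, 3.2, 16 or 32 nmol (10- to 1,000-fold of TPA). Viability was scored by Trypan Blue staining, and viability above 60 % was required to count as non-cytotoxic. Each concentration was run three times and averaged.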

[2] = tested on: TPA-induced EBV-EA expression in Raji cells; experiment: EBV-EA activation assay; details: for Exp. Act.: class from experimental LogCurvP, threshold 1.25; for LogCurvP: log10 transformed response fingerprint (CurveP) of the four-dose EBV-EA data
[3] = tested on: Raji cells; experiment: Raji cell viability by Trypan Blue staining; details: value in parentheses at 32 (1,000-fold of TPA); Trypan Blue staining
Method in brief: as §1

Structure (SMILES) | viability at 48 h, 32 nmol [1] | Exp. Act. [2] | LogCurvP [2] | viability percentages of Raji cells [3] | EBV-EA inhibition potency, comparison in words [2]
O=C(/C=C/c1cccc(O)c1)NCc1cccc(O)c1 [Compound 4, (E)-N-(3-hydroxybenzyl)-3-(3-hydroxyphenyl)acrylamide] | > 60% | Marginal active (active/marginally active threshold at LogCurvP = 1.25) | 1.04 | – | –
COc1ccc(O)c(C(=O)/C=C/c2cccc(OC)c2OC)c1 [Compound 5, (E)-3-(2,3-dimethoxyphenyl)-1-(2-hydroxy-5-methoxyphenyl)prop-2-en-1-one] | > 60% | Active | 1.43 | – | –
COc1ccc2oc(-c3ccc(O)c(OC)c3)cc(=O)c2c1 [Compound 10, 2-(4-hydroxy-3-methoxyphenyl)-6-methoxy-4H-chromen-4-one] | > 60% | Active | 1.43 | – | –
COc1cccc(CN(C)C(=O)/C=C/c2cccc(O)c2)c1 [Compound 1, (E)-3-(3-hydroxyphenyl)-N-(3-methoxybenzyl)-N-methylacrylamide] | > 60% | – | 1.04 | – | –
O=C(O)COc1cccc2ccccc12 [Compound 18, 2-(naphthalen-1-yloxy)acetic acid] | > 60% | Marginal active (active/marginally active threshold at LogCurvP = 1.25) | 1.04 | – | –
COc1ccc2oc(-c3ccc(O)c(O)c3)cc(=O)c2c1 [Compound 11, 2-(3,4-dihydroxyphenyl)-6-methoxy-4H-chromen-4-one] | > 60% | Active | 1.43 | – | –
O=C(/C=C/c1ccc2c(c1)OCO2)NCCc1ccc(Cl)cc1 [Compound 14, (E)-3-(benzo[d] [1, 3]dioxol-5-yl)-N-(4-chlorophenethyl)acrylamide] | – | Marginal active (active/marginally active threshold at LogCurvP = 1.25) | 0.85 | > 60% | –
COC(=O)COc1cccc2ccccc12 [Compound 17, Methyl 2-(naphthalen-1-yloxy)acetate] | > 60% | Marginal active (active/marginally active threshold at LogCurvP = 1.25) | 1.04 | – | –
O=C(/C=C/c1ccc2c(c1)OCO2)NCCCc1ccccc1 [Compound 15, (E)-3-(benzo[d] [1, 3]dioxol-5-yl)-N-(3-phenylpropyl)acrylamide] | – | Marginal active (active/marginally active threshold at LogCurvP = 1.25) | 1.04 | > 60% | –
O=c1cc(-c2ccc(O)c(O)c2)oc2ccc(O)cc12 [Compound 9, 2-(3,4-dihydroxyphenyl)-6-hydroxy-4H-chromen-4-one] | > 60% | Active | 1.43 | – | most potent analog among the tested compounds
O=C(/C=C/c1cccc(O)c1O)c1cc(O)ccc1O [Compound 7, (E)-3-(2,3-dihydroxyphenyl)-1-(2,5-dihydroxyphenyl)prop-2-en-1-one] | > 60% | Active | 1.43 | – | less potent than its ring-closed analog 9
COc1cccc(/C=C/C(=O)NCc2cccc(OC)c2)c1 [Compound 3, (E)-N-(3-methoxybenzyl)-3-(3-methoxyphenyl)acrylamide] | > 60% | Marginal active (active/marginally active threshold at LogCurvP = 1.25) | 1.04 | – | –
COc1ccc2oc(-c3ccc(OC)c(OC)c3)cc(=O)c2c1 [Compound 8, 2-(3,4-dimethoxyphenyl)-6-methoxy-4H-chromen-4-one] | > 60% | Active | 1.43 | – | –
COc1cc(/C=C/C(=O)CC(=O)/C=C/c2ccc(O)c(OC)c2)ccc1O [Curcumin, reference compound] | > 60% | Active | 1.43 | – | –
CN(Cc1cccc(O)c1)C(=O)/C=C/c1cccc(O)c1 [Compound 2, (E)-N-(3-hydroxybenzyl)-3-(3-hydroxyphenyl)-N-methylacrylamide] | > 60% | Marginal active (active/marginally active threshold at LogCurvP = 1.25) | 1.04 | – | –
CN(C)CCCNC(=O)/C=C/c1ccc2c(c1)OCO2 [Compound 16, (E)-3-(benzo[d] [1, 3]dioxol-5-yl)-N-(3-(dimethylamino)propyl)acrylamide] | – | Marginal active (active/marginally active threshold at LogCurvP = 1.25) | 0.85 | > 60% | –
COc1ccc2c(c1)C(=O)CC(c1cccc(O)c1O)O2 (stereo not shown) [Compound 6, 2-(2,3-dihydroxyphenyl)-6-methoxychroman-4-one] | > 60% | Active | 1.43 | – | –
COc1ccc(CCNC(=O)/C=C/c2ccc3c(c2)OCO3)cc1OC [Compound 13, (E)-3-(benzo[d] [1, 3]dioxol-5-yl)-N-(3,4-dimethoxyphenethyl)acrylamide] | – | Marginal active (active/marginally active threshold at LogCurvP = 1.25) | 1.04 | > 60% | –
